Consider 4 compounds from paper PMC3106293 (Xenobiotica; the fate of foreign compounds in biological …, 2009).

Where two headings read alike, the source gives them in different places.

For one data set, the target named is T1, hSULT1E1 (Homo sapiens, UniProt P49888).
T1 sequence (P49888 1-294): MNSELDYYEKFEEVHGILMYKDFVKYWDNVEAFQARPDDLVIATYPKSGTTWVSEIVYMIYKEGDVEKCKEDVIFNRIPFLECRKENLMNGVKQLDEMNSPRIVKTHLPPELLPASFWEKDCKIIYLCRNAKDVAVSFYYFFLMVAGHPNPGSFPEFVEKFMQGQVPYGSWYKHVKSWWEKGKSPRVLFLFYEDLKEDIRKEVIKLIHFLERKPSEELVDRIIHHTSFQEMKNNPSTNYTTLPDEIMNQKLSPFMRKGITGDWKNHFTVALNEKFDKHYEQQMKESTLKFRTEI
The data set is described as follows: Inhibition of oestradiol sulfation by recombinant hSULT1E1. Type of data set: biochemical. To be noted: for Inhibition of hSULT1E1-catalysed oestradiol sulfation (in words): substrate 0.15 μM oestradiol, concentration range 1–1000 μM. Summed up: (§1)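 Test compound was added in DMSO (1% v/v final). Labelled substrates: [14C]2-naphthol 0.1 mM for hSULT1A1, [3H]DHEA 2 μM for hSULT2A1, [3H]oestradiol 0.15 μM for hSULT1E1. Incubated 30 min at 37°C, stopped with Tris pH 8.7, chloroform-extracted twice, aqueous phase scintillation-counted. IC50 from Hill-slope fit; three determinations.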

The target of data set [1] is T2, hSULT1A1 (Homo sapiens, UniProt P50225). The data set is described as follows: Inhibition of oestradiol sulfation by recombinant hSULT1A1. Type of data set: biochemical.
T2 sequence (P50225 whole entry): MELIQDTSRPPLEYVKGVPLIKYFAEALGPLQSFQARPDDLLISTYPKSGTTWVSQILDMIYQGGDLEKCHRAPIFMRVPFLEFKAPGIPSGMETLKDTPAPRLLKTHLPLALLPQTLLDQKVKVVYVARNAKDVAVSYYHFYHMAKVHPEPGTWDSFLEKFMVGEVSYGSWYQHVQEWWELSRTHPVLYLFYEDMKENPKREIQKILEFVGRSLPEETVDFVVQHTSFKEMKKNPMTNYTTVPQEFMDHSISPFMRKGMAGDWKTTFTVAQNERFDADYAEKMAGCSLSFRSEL
The target in data set [2] is T2, hSULT1A1. The data set is described as follows: Sulfation of flavonoids by recombinant hSULT1A1. The data set is classed as in vitro ADME.
Data set [3] deals with sulfotransferases (SULTs) in human intestine cytosol. The data set is described as follows: Sulfation of flavonoids by human intestine cytosol. To be noted: for Km at 30 min: male, human, human intestine cytosol, pH 6.2. Type of data set: in vitro ADME. The gist of the method:
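Cytosol (50 μg) from a person was incubated in 50 mM sodium phosphate pH 6.2 with 5 mM pNPS, 20 μM PAPS and test compound at 1 μM up to 1000 μM (upper limit varying by compound). After 30 min at 37°C, the reaction was stopped with 0.25 M Tris pH 8.7 and read at 401 nm. Product formation was linear with time. Km came from a Michaelis–Menten fit; means ± SD of three determinations.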

For data set [4], the system named is human intestine cytosol (SULT1A1 and SULT1A3). The data set is described as follows: Inhibition of 2-naphthol sulfation by human intestine cytosol. The following applies: read-out: IC50, 2-Naphthol sulfation, Cytosol, substrate 100 μM 2-naphthol. Type of data set: biochemical. The gist of the method:
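Radioactive assay in 50 mM Tris (pH 6.2) with 20 μM PAPS and [14C]2-naphthol (0.1 mM final). Enzyme source: 100 μg intestine cytosol from a person. Test compound in DMSO (1% v/v final), 0.01–1000 μM. Incubated 30 min at 37°C, stopped with 0.25 M Tris (pH 8.7), extracted twice with chloroform, aqueous phase scintillation-counted. IC50 fitted with a Hill-slope equation; mean ± SD of three determinations.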

Data set [5] addresses T3, hSULT1A3 (Homo sapiens, UniProt P0DMM9). The data set is described as follows: Inhibition of dopamine sulfation by recombinant hSULT1A3. The data set is classed as biochemical.
Data set [6] deals with human intestine cytosolic SULTs. The data set is described as follows: Inhibition of oestradiol sulfation by human intestine cytosol. The following applies: read-out: IC50, Oestradiol sulfation, Cytosol, substrate 0.15 μM oestradiol. Type of data set: biochemical. Summed up: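 [3H]oestradiol (0.15 μM final) sulfation by 100 μg intestine cytosol from a person. Buffer 50 mM Tris (pH 6.2) with 20 μM PAPS. Test compound in DMSO (1% v/v final), 0.01–1000 μM. Reaction 30 min at 37°C, quenched with 0.25 M Tris (pH 8.7), chloroform-extracted twice, aqueous phase counted by scintillation. IC50 from a Hill-slope fit; mean ± SD of three determinations.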

The target in data set [7] is T3, hSULT1A3. The data set is described as follows: Sulfation of flavonoids by recombinant hSULT1A3.
In the next data set the target is T4, hSULT2A1 (Homo sapiens, UniProt Q06520).
T4 sequence (Q06520 1-285): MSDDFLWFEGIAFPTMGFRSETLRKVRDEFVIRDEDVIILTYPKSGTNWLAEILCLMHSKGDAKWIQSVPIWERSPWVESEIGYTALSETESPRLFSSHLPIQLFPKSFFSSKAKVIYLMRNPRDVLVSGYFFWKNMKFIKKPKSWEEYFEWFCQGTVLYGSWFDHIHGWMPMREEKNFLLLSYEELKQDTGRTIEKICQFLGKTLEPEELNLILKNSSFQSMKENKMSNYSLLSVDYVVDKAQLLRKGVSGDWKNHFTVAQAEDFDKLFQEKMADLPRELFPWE
The data set is described as follows: Inhibition of DHEA sulfation by recombinant hSULT2A1. The data set is classed as biochemical. To be noted: for Inhibition of hSULT2A1-catalysed DHEA sulfation (in words): substrate 2 μM DHEA, concentration range 1–1000 μM. The gist of the method: as §1

The target in data set [8] is T2, hSULT1A1. The data set is described as follows: Inhibition of 2-naphthol sulfation by recombinant hSULT1A1. Type of data set: biochemical. The gist of the method: as §1
Where [9] appears, read: flavonoid as substrate, substrate inhibition equation (2).
Setting [10] is: flavonoid as substrate, substrate inhibition equation (2), listed as catechin.
The mark [11] stands for this setting: substrate inhibition constant of flavonoid sulfation, equation (2).
The mark [12] stands for this setting: flavonoid as substrate, Michaelis–Menten equation (1), 1–1000 μM catechin, 1–1000 μM epicatechin, 1–128 μM hesperetin, 1–32 μM eriodictyol.
The mark [13] stands for this setting: flavonoid as substrate, substrate inhibition equation (2), listed as hesperetin.

T3 sequence (P0DMM9 whole entry): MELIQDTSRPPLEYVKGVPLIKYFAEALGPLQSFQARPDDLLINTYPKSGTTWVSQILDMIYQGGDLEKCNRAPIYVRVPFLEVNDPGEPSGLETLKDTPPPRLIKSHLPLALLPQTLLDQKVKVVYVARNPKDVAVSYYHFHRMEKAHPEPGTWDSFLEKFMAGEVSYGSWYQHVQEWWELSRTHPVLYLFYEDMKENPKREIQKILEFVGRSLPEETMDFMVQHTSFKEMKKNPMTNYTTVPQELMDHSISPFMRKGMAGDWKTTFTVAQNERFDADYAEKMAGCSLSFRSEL

For the compound `Oc1cc(O)c2c(c1)OC(c1ccc(O)c(O)c1)C(O)C2` (single isomer, unassigned; (+)) [Catechin, (+)catechin], the entries for the “Inhibition of hSULT1E1-catalysed oestradiol sulfation (in words)” value on hSULT1E1 (listed as (+)catechin) and at hSULT1E1 (listed as catechin) were “did not significantly inhibit” and “not inhibited”, respectively. For the same compound, the IC50 at hSULT1A1 [1] (read-out: IC50, Oestradiol sulfation, hSULT1A1, substrate 0.15 μM oestradiol) worked out at 2.6 ± 0.4 µM; in data set [4] it was 67.1 ± 6.3 µM; on hSULT1A3 [5] (read-out: IC50, Dopamine sulfation by hSULT1A3, substrate 50 μM dopamine) it was 82.5 ± 31.5 µM; in data set [6], 10.1 ± 1.7 µM; on hSULT1A1 [8] (read-out: IC50, 2-Naphthol sulfation, hSULT1A1, substrate 100 μM 2-naphthol), 8.4 ± 3.3 µM. The Km at hSULT1A1 [2] (setting [9]) was 165 ± 8.1 µM; in data set [3] (setting [12]) it was 104 ± 7.3 µM; at hSULT1A3 [7] (setting [9]), 236 ± 5.6 µM. Besides, the Vmax at hSULT1A1 [2] (setting [9]) came out at 187 ± 9.9 nmol/mg/min; on hSULT1A1 [2] (setting [10]), 187 nmol/mg/min; in data set [3] (setting [12]), 6.7 ± 0.02 nmol/mg/min; at hSULT1A3 [7] (setting [9]) it was 342 ± 8.2 nmol/mg/min; at hSULT1A3 [7] (setting [10]) it was 342 nmol/mg/min. Moreover, the Ki on hSULT1A1 [2] (setting [11]) came to 6.37 ± 0.22 µM; at hSULT1A3 [7] (setting [11]), 8 ± 0.29 µM. Moreover, the figures for the “Inhibition of hSULT2A1-catalysed DHEA sulfation (in words)” value at hSULT2A1 (listed as (+)Catechin) and at hSULT2A1 (listed as catechin) were “did not significantly inhibit” and “not inhibited”, respectively.
`O=C1C[C@@H](c2ccc(O)c(O)c2)Oc2cc(O)cc(O)c21` [Eriodictyol, eriodictyol]: the IC50 on hSULT1E1 stood at 677 ± 120 µM; in [4] it was 28.9 ± 4.1 µM; at hSULT1A3 [5], 14.7 ± 8.9 µM; in data set [6] it was 11.8 ± 2 µM; at hSULT2A1, 139 ± 8.8 µM; at hSULT1A1 [8], 15.2 ± 0.9 µM. For the same compound, the Ki at hSULT1A1 [2] amounted to 6.1 ± 0.14 µM; on hSULT1A3 [7] it was 4.6 ± 0.02 µM. The Vmax on hSULT1A1 [2] (setting [9]) was found to be 98.6 nmol/mg/min; in [3] (setting [12]), 19.4 ± 2.4 nmol/mg/min; at hSULT1A3 [7] (setting [9]), 269 nmol/mg/min. Further, in data set [3], the Km at 30 min came out at 220 ± 28 µM.
Turning to `Oc1cc(O)c2c(c1)O[C@H](c1ccc(O)c(O)c1)[C@H](O)C2` [Epicatechin, (−)epicatechin], the “Inhibition of hSULT1E1-catalysed oestradiol sulfation (in words)” value at hSULT1E1 (listed as (−)epicatechin) is “did not significantly inhibit”; on hSULT1E1 (listed as epicatechin) it was “not inhibited”. The half-inhibitory concentration (IC50) on hSULT1A1 [1] was 6.1 ± 1 µM; in [4], 157 ± 37.6 µM; at hSULT1A3 [5], 117 ± 12.9 µM; in [6], 22.7 ± 5.6 µM; at hSULT1A1 [8] it was 42.5 ± 8.5 µM. In addition, the Ki at hSULT1A1 [2] came to 8.7 ± 3.07 µM; on hSULT1A3 [7], 9.5 ± 0.21 µM. Moreover, the Vmax came to 188 nmol/mg/min at hSULT1A1 [2] (setting [9]), 4.2 ± 0.2 nmol/mg/min in [3] (setting [12]) and 442 nmol/mg/min at hSULT1A3 [7] (setting [9]). Also, the Michaelis constant (Km) at 30 min in [3] was found to be 149 ± 9.2 µM. The “Inhibition of hSULT2A1-catalysed DHEA sulfation (in words)” value was “did not significantly inhibit” on hSULT2A1 (listed as (−)epicatechin) and “not inhibited” on hSULT2A1 (listed as epicatechin).
As to `COc1ccc([C@@H]2CC(=O)c3c(O)cc(O)cc3O2)cc1O` [Hesperetin], the half-maximal inhibitory concentration (IC50) at hSULT1E1 was found to be 90.4 ± 11.5 µM; in [4], 32.2 ± 3.6 µM; at hSULT1A3 [5] it was 20.8 ± 8.1 µM; in [6], 3.6 ± 0.4 µM; on hSULT2A1, 152 ± 14.9 µM; on hSULT1A1 [8], 23.4 ± 5.75 µM. The figures for the Ki on hSULT1A1 [2] and on hSULT1A3 [7] were 3.7 ± 0.11 µM and 4.2 ± 0.06 µM, respectively. Also, the Vmax came out at 92.7 nmol/mg/min on hSULT1A1 [2] (setting [13]), 8.9 ± 0.3 nmol/mg/min in [3] (setting [12]), 303 ± 5.8 nmol/mg/min at hSULT1A3 [7] (setting [9]) and 303 nmol/mg/min on hSULT1A3 [7] (setting [13]). Also, the Km at 30 min in [3] worked out at 66 ± 3.3 µM.

Broadly, the IC50 is the concentration that gives 50% inhibition. As usually defined, the Km is the concentration of substrate that gives half-maximal velocity. Broadly, the Vmax is the rate approached at saturating substrate.
